The record followed here is ChEMBL document CHEMBL4665666, “Discovery and characterization of trypanocidal cysteine protease inhibitors from the 'malaria box'” (Eur J Med Chem, 2019).

In data set [1] the test system is Trypanosoma cruzi. As to the kind of experiment: Trypanocidal activity against Trypanosoma cruzi Y strain trypomastigotes infected in C57BL/6 mouse peritoneal macrophage assessed as reduction in number of trypomastigotes release at 50 uM and measured after day 3 to day 11 post-infection by Neubauer chamber method. Format: functional, organism-based. The following applies: time 11.0 day. The essentials: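 Thioglycolate-elicited peritoneal macrophages from female C57BL/6 mice, 2 × 10^5/well, infected 2 h at 37°C with Y strain trypomastigotes at 5:1 (parasite:cell) and washed. They were then held with compound (3.125–50 µM) or IFN-γ 100 ng/mL. Trypomastigotes released into the supernatant were counted in a Neubauer chamber at several days after infection. Three independent experiments, each in triplicate.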

Data set [2] has as its target Rhodesain (Trypanosoma brucei rhodesiense) (UniProt Q95PM0). The data set is described as follows: Inhibition of recombinant Trypanosoma brucei rhodesain expressed in Pichia pastoris at 5 uM using Z-FR-AMC as substrate and measured at 12 sec interval for 5 mins without preincubation by fluorimetric analysis relative to control. The essentials:
(§1)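 Recombinant rhodesain or cruzain (1 nM) in 0.1 M sodium acetate pH 5.5, 0.01% Triton X-100, 1 mM β-mercaptoethanol. Compound at a single concentration, either without or after 10 min enzyme pre-incubation. Inhibition is relative to DMSO, with E-64 as positive control. Done in duplicate (primary screen) or triplicate.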

Data set [3] has as its target Cruzipain (Trypanosoma cruzi) (UniProt P25779). The data set is described as follows: Inhibition of recombinant Trypanosoma cruzi cruzain at 100 uM using Z-FR-AMC as substrate preincubated for 10 mins followed by substrate addition and measured at 12 sec interval for 5 mins by fluorimetric analysis relative to control. The following applies: time 15.0 min. The essentials: (§2)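 Recombinant rhodesain or cruzain (1 nM) in 0.1 M sodium acetate pH 5.5, 0.01% Triton X-100, 1 mM β-mercaptoethanol. Compound at a single concentration, either without or after 10 min enzyme pre-incubation. Z-FR-AMC 2.5 µM, read at 340/440 nm every 12 s for 5 min. Inhibition is relative to DMSO, with E-64 as positive control. Done in duplicate (primary screen) or triplicate.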

For data set [4] the target is unchanged. The data set is described as follows: Inhibition of recombinant Trypanosoma cruzi cruzain at 50 uM preincubated with enzyme for 5 mins followed by substrate addition in absence of BSA relative to control. The essentials:
(§3)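 For BSA sensitivity, compound was held 5 min with BSA (2 mg/mL in 0.001% Triton X-100), then 5 min with 1 nM cruzain, before substrate was added and activity monitored. Parallel runs omitted BSA under otherwise identical conditions.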

The target of data set [5] is T1, cathepsin S (Homo sapiens, UniProt P25774). The data set is described as follows: Inhibition of recombinant human cathepsin S expressed in Escherichia coli at 50 uM using Z-VVR-AMC as substrate preincubated for 10 mins followed by substrate addition and measured after 15 mins by microplate reader based assay relative to control. As to conditions: probe Z-VVR-AMC, in the assay text read “preincubated for 5 mins” for “preincubated for 10 mins”, time 20 min. The method in brief:
(§4)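 Run with or without 5 min compound–enzyme pre-incubation. AMC fluorescence at 380/460 nm over 15 min. Inhibition relative to DMSO (2% final); E64 1 µM as positive control. Two independent experiments, each in triplicate.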

Data set [6] concerns the target Cruzipain (Trypanosoma cruzi) (UniProt P25779). As to the kind of experiment: Inhibition of recombinant Trypanosoma cruzi cruzain at 50 uM preincubated with BSA for 5 mins followed by incubation with enzyme for 5 mins followed by substrate addition relative to control. The following applies: time 10.0 min. The essentials: as §3
Data set [7] addresses Rhodesain (Trypanosoma brucei rhodesiense) (UniProt Q95PM0). As to the kind of experiment: Inhibition of recombinant Trypanosoma brucei rhodesain expressed in Pichia pastoris at 10 uM using Z-FR-AMC as substrate and measured at 12 sec interval for 5 mins without preincubation by fluorimetric analysis relative to control. The essentials: as §2
Data set [8] deals with Cruzipain (Trypanosoma cruzi) (UniProt P25779). The data set is described as follows: Inhibition of recombinant Trypanosoma cruzi cruzain at 5 uM using Z-FR-AMC as substrate and measured at 12 sec interval for 5 mins without preincubation by fluorimetric analysis relative to control. The method in brief:
as §1

The target is the same in data set [9]. The data set is described as follows: Inhibition of recombinant Trypanosoma cruzi cruzain at 50 uM preincubated for 10 mins in presence of 0.01% Triton X-100 relative to control. The method in brief:
(§5)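 To test detergent sensitivity, cruzain was pre-incubated 10 min at room temperature with compound with no Triton X-100, 0.01% or 0.1% Triton X-100. Cleavage of Z-FR-AMC was then followed at pH 5.5 in acetate buffer. Percent inhibition was compared across detergent levels.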

The target of data set [10] is T1, cathepsin S. As to the kind of experiment: Inhibition of recombinant human cathepsin S expressed in Escherichia coli at 50 uM using Z-VVR-AMC as substrate and measured after 15 mins without preincubation by microplate reader based assay relative to control. The following applies: probe Z-VVR-AMC. The method in brief: as §4
For data set [11], the target named is Rhodesain (Trypanosoma brucei rhodesiense) (UniProt Q95PM0). The data set is described as follows: Inhibition of recombinant Trypanosoma brucei rhodesain expressed in Pichia pastoris at 100 uM using Z-FR-AMC as substrate and measured at 12 sec interval for 5 mins without preincubation by fluorimetric analysis relative to control. The method in brief:
(§6)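 Run with no pre-incubation or with 10 min enzyme-compound pre-incubation. Fluorescence read at 340/440 nm. Concentration was set by solubility under assay conditions. Inhibition is against DMSO, with E-64 as positive control; triplicate.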

In data set [12] the target is T2, cathepsin B (Rattus norvegicus, UniProt P00787). The data set is described as follows: Inhibition of rat cathepsin B at 50 uM using Z-FR-AMC as substrate preincubated for 5 mins followed by substrate addition and measured after 15 mins by microplate reader based assay relative to control. The following applies: probe Z-FR-AMC.
T2 sequence (P00787 whole entry): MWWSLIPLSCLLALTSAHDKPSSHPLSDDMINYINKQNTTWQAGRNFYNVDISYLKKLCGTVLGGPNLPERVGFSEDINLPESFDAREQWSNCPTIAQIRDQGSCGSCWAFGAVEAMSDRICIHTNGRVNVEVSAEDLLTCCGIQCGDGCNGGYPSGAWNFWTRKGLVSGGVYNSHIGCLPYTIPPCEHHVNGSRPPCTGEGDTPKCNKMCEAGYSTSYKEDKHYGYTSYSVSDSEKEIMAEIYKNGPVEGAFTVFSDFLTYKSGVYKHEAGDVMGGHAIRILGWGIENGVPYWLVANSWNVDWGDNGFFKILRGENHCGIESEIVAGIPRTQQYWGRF
Data set [13] has as its target T3, Cruzipain (Trypanosoma cruzi, UniProt P25779). The data set is described as follows: Competitive inhibition of recombinant Trypanosoma cruzi cruzain by Lineweaver-Burk plot analysis. The method in brief:
(§7)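 Cruzain (recombinant, 1 nM) in 0.1 M sodium acetate pH 5.5 with 0.01% Triton X-100 and 1 mM β-mercaptoethanol; Z-FR-AMC 2.5 µM, read at 340/440 nm every 12 s for 5 min, with or without 10 min enzyme–compound pre-incubation. […] For mechanism and Ki, 0.3–20.0 µM substrate and five inhibitor levels were used, with Lineweaver-Burk plots.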

Data set [14] deals with Rhodesain (Trypanosoma brucei rhodesiense) (UniProt Q95PM0). As to the kind of experiment: Inhibition of recombinant Trypanosoma brucei rhodesain expressed in Pichia pastoris at 5 uM using Z-FR-AMC as substrate preincubated for 10 mins followed by substrate addition and measured at 12 sec interval for 5 mins by fluorimetric analysis relative to control. As to conditions: time 15.0 min. The essentials: as §1
Sequence of Rhodesain (Trypanosoma brucei rhodesiense) (Q95PM0 1-450): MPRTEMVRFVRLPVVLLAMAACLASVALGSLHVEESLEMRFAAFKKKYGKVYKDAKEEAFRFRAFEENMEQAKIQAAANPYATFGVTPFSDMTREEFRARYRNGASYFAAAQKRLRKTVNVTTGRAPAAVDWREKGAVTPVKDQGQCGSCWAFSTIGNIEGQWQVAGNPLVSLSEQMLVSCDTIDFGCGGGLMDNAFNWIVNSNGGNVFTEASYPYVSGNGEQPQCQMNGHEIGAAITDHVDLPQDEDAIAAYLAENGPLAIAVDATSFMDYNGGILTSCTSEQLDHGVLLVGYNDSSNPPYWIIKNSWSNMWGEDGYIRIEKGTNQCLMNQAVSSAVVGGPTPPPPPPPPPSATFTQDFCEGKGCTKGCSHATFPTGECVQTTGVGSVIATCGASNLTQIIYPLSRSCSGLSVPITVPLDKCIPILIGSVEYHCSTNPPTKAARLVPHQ

The target of data set [15] is Cruzipain (Trypanosoma cruzi) (UniProt P25779). As to the kind of experiment: Inhibition of recombinant Trypanosoma cruzi cruzain at 10 uM using Z-FR-AMC as substrate preincubated for 10 mins followed by substrate addition and measured at 12 sec interval for 5 mins by fluorimetric analysis relative to control. The following applies: time 15.0 min. The method in brief: as §2
Sequence of Cruzipain (Trypanosoma cruzi) (P25779 123-467 limits assumed): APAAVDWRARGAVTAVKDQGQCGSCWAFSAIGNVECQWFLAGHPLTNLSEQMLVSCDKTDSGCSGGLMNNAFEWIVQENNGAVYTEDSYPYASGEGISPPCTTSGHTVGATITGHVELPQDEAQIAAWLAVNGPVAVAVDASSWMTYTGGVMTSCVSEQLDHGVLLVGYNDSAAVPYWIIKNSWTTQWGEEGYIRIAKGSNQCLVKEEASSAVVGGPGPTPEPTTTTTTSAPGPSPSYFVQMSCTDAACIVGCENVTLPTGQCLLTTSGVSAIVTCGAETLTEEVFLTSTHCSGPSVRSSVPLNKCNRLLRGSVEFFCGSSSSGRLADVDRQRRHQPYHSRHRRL

For data set [16], the target named is T2, cathepsin B. As to the kind of experiment: Inhibition of rat cathepsin B at 50 uM using Z-FR-AMC as substrate measured after 15 mins without preincubation by microplate reader based assay relative to control. The following applies: probe Z-FR-AMC. The essentials: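 Rat cathepsin B (20 nM) at 25°C in 100 mM sodium phosphate, 100 mM NaCl, 1 mM EDTA, 1 mM DTT, 0.01% CHAPS. Compound pre-incubated 0 or 5 min with enzyme; Z-FR-AMC 50 µM, ex 380/em 440 nm, monitored 15 min. Inhibition is versus 2% DMSO, with 1 µM E64 control. Two independent experiments in triplicate.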

Data set [17] has as its target Cruzipain (Trypanosoma cruzi) (UniProt P25779). As to the kind of experiment: Inhibition of recombinant Trypanosoma cruzi cruzain at 50 uM preincubated for 10 mins in absence of Triton X-100 relative to control. The method in brief: as §5
Data set [18] has the same target. The data set is described as follows: Inhibition of recombinant Trypanosoma cruzi cruzain at 10 uM using Z-FR-AMC as substrate and measured at 12 sec interval for 5 mins without preincubation by fluorimetric analysis relative to control. The method in brief:
as §2

The target is the same in data set [19]. The data set is described as follows: Inhibition of recombinant Trypanosoma cruzi cruzain at 50 uM preincubated for 10 mins in presence of 0.1% Triton X-100 relative to control. The method in brief: as §5
Data set [20] has as its target Rhodesain (Trypanosoma brucei rhodesiense, UniProt Q95PM0). As to the kind of experiment: Inhibition of recombinant Trypanosoma brucei rhodesain expressed in Pichia pastoris using Z-FR-AMC as substrate and measured at 12 sec interval for 5 mins without preincubation by fluorimetric analysis. The essentials:
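Rhodesain (1 nM) with Z-FR-AMC (2.5 µM) in 0.1 M sodium acetate pH 5.5, 0.01% Triton X-100, 1 mM β-mercaptoethanol, with or without 10 min enzyme-compound pre-incubation. Fluorescence read at 340/440 nm. IC50 by four-parameter nonlinear regression from at least six concentrations in triplicate, with at least two independent runs. Mean ± SEM reported.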

The target in data set [21] is T3, Cruzipain. As to the kind of experiment: Inhibition of recombinant Trypanosoma cruzi cruzain using Z-FR-AMC as substrate and measured at 12 sec interval for 5 mins without preincubation by fluorimetric analysis. The essentials: as §7
Data set [22] deals with Rhodesain (Trypanosoma brucei rhodesiense) (UniProt Q95PM0). As to the kind of experiment: Inhibition of recombinant Trypanosoma brucei rhodesain expressed in Pichia pastoris at 10 uM using Z-FR-AMC as substrate preincubated for 10 mins followed by substrate addition and measured at 12 sec interval for 5 mins by fluorimetric analysis relative to control. As to conditions: time 15.0 min. The essentials: as §2

For data set [23] the target is unchanged. The data set is described as follows: Inhibition of recombinant Trypanosoma brucei rhodesain expressed in Pichia pastoris at 100 uM using Z-FR-AMC as substrate preincubated for 10 mins followed by substrate addition and measured at 12 sec interval for 5 mins by fluorimetric analysis relative to control. The following applies: time 15.0 min. The essentials:
as §6

For data set [24], the target named is Cruzipain (Trypanosoma cruzi) (UniProt P25779). As to the kind of experiment: Inhibition of recombinant Trypanosoma cruzi cruzain at 5 uM using Z-FR-AMC as substrate preincubated for 10 mins followed by substrate addition and measured at 12 sec interval for 5 mins by fluorimetric analysis relative to control. As to conditions: time 15.0 min. The essentials: as §1

Data set [25] shares this target. As to the kind of experiment: Inhibition of recombinant Trypanosoma cruzi cruzain at 100 uM using Z-FR-AMC as substrate and measured at 12 sec interval for 5 mins without preincubation by fluorimetric analysis relative to control. The method in brief:
as §2

In data set [26] the target is Rhodesain (Trypanosoma brucei rhodesiense) (UniProt Q95PM0). As to the kind of experiment: Inhibition of recombinant Trypanosoma brucei rhodesain expressed in Pichia pastoris at 0.5 uM using Z-FR-AMC as substrate and measured at 12 sec interval for 5 mins without preincubation by fluorimetric analysis relative to control. The essentials: as §2
In data set [27] the target is T2, cathepsin B. As to the kind of experiment: Inhibition of rat cathepsin B at 1 uM using Z-FR-AMC as substrate measured after 15 mins without preincubation by microplate reader based assay relative to control. The following applies: probe Z-FR-AMC.
Data set [28] concerns the target T1, cathepsin S. The data set is described as follows: Inhibition of recombinant human cathepsin S expressed in Escherichia coli at 1 uM using Z-VVR-AMC as substrate preincubated for 10 mins followed by substrate addition and measured after 15 mins by microplate reader based assay relative to control. The following applies: probe Z-VVR-AMC, in the assay text read “preincubated for 5 mins” for “preincubated for 10 mins”, time 20 min. The method in brief:
as §4

The target of data set [29] is T2, cathepsin B. The data set is described as follows: Inhibition of rat cathepsin B at 1 uM using Z-FR-AMC as substrate preincubated for 5 mins followed by substrate addition and measured after 15 mins by microplate reader based assay relative to control. As to conditions: probe Z-FR-AMC.
Data set [30] deals with T1, cathepsin S. The data set is described as follows: Inhibition of recombinant human cathepsin S expressed in Escherichia coli at 1 uM using Z-VVR-AMC as substrate and measured after 15 mins without preincubation by microplate reader based assay relative to control. The following applies: probe Z-VVR-AMC.

SMILES strings stand for the structures. The source made the active and inactive calls. The calls are words filed in the database; no cut-off is given here.

T1 sequence (P25774 whole entry): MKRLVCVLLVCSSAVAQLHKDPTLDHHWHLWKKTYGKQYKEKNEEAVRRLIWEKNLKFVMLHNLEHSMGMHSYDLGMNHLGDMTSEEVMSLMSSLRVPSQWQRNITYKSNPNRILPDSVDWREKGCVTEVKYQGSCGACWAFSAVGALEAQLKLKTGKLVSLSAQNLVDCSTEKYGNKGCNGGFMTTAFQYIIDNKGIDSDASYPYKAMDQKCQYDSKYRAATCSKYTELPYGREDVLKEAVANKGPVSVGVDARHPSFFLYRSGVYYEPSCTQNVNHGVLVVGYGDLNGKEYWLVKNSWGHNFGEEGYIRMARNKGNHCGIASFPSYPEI
T3 sequence (P25779 whole entry): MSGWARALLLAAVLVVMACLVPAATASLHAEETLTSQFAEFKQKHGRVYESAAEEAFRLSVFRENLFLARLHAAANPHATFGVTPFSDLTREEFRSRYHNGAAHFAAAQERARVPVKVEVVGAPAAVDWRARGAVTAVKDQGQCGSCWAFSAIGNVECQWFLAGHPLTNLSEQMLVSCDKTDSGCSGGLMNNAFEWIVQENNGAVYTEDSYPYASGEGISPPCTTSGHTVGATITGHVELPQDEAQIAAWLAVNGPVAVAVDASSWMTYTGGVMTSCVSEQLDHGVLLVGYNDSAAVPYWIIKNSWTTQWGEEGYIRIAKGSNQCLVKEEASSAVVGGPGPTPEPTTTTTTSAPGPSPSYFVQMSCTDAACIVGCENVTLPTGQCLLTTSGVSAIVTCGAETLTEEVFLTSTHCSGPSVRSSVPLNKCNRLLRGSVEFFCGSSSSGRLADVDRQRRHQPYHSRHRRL
Sequence of Rhodesain (Q95PM0 whole entry): as the sequence (Q95PM0 1-450) above

With `c1ccc(CNc2nc(Nc3ccccc3)nc3ccccc23)cc1`, the outcome in data set [1] was Active. The inhibition amounted to 67.1% in data set [2]; 90% in data set [3]; 70.2% in data set [4]; 64.4% in [6]; 14% in data set [7]; 70.8% in [8]. The inhibition was 89.8% in data set [9]; 85% in data set [11]; 82.8% in [14]; 57% in data set [15]; 82.4% in [17]; 62% in [18]. Further, the inhibition in data set [19] stood at 28.1%; in data set [22], 9%; in data set [23], 94%; in data set [24], 82.3%; in data set [25], 91%. Besides, the inhibition at 0.25 h, 50 µM in data set [5] was 4.5%; in data set [10] it was 14.8%; in data set [12] it was 27.5%; in data set [16], 28.6%. The inhibition constant Ki in data set [13] was determined as 1.4 µM. Moreover, the IC50 in data set [20] was 30 µM; in data set [21], 9 µM.

For the compound `CC(C)C[C@H](NC(=O)[C@H]1O[C@@H]1C(=O)O)C(=O)NCCCCN=C(N)N` [E-64], the inhibition in data set [26] came out at 36%. For the same compound, the inhibition at 0.25 h, 1 µM in [27] is 99.1%; in data set [28], 99.9%; in data set [29] it was 100%; in data set [30], 99.9%.
